From ChEMBL document CHEMBL3046706, “Synthesis and quantitative structure-activity relationships of new 2,5-disubstituted-1,3,4-oxadiazoles” (2001) come the findings set out here.

Common to all, as to type: functional
For one experiment, the system named is Spodoptera eridania. Kind of experiment: Insecticidal activity against second-instar larvae of Spodoptera eridania fed on compound-treated corn leaves measured after 5 days. Particulars: 120 h.
Experiment [1] has as its system Mythimna separata. Description: Insecticidal activity against second-instar larvae of Mythimna separata (Oriental armyworm) fed on compound-treated mealie leaves measured after 5 days. Particulars: 120 h. In outline:
(§1)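 Second-instar Pseudaletia separata larvae were fed compound-treated mealie leaves, with fresh treated leaves added daily, at about 20 °C in a well-ventilated room. Percent mortality at 5 days was based on the number and size of live larvae relative to untreated controls. LC50 values are in μg/mL and were converted to pLC50 (−log LC50).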

The test system of experiment [2] is Mythimna separata. Kind of experiment: Insecticidal activity against second-instar larvae of Mythimna separata (Oriental armyworm) fed on compound-treated mealie leaves at pLC50 measured after 5 days. In outline:
as §1

The structures appear in SMILES notation.

As to `Clc1ccc(-c2nnc(-c3ccc(Cl)cc3Cl)o2)c(Cl)c1`, the LC50 in the experiment on Spodoptera eridania was 10.2 µM. In turn, `Fc1cc(-c2nnc(COc3ccccc3Cl)o2)c(Cl)cc1Cl` gave an LC50 in the experiment on Mythimna separata [1] of 14.5 µM.

In turn, `CC1(C)C(C=C(Cl)Cl)C1c1nnc(/C=C/c2ccccc2)o1` (mixture of isomers) showed a mortality with Mythimna separata [2] of 0%. Moreover, in the experiment with Mythimna separata [1], the LC50 was greater than 1000 µM. On to `CC1(C)C(C=C(Cl)Cl)C1c1nnc(-c2cccc(F)c2)o1` (configuration not stated), for which, in the experiment on Spodoptera eridania, the LC50 is 759 µM. `CC1(C)C(C=C(Cl)Cl)C1c1nnc(-c2cc(F)c(Cl)cc2Cl)o1` (configuration not stated) showed an LC50 in the experiment with Spodoptera eridania of 562 µM. `CC1(C)[C@@H](C=C(Cl)Cl)[C@@H]1c1nnc(-c2ccccc2)o1` (relative stereo): the LC50 in the experiment with Mythimna separata [1] was 1380 µM. In the experiment on Spodoptera eridania, `Fc1cc(-c2nnc(-c3cc(F)c(Cl)cc3Cl)o2)c(Cl)cc1Cl` gave a 50% lethal concentration (LC50) of 1.78 µM. On to `Clc1ccc(OCc2nnc(-c3ccc(Cl)nc3)o2)cc1`, for which, in the experiment on Mythimna separata [2], the mortality is 7%. The molecule further showed an LC50 in the experiment with Mythimna separata [1] greater than 1000 µM. The matching figures for `CC1(C)C(C=C(Cl)Cl)C1c1nnc(-c2ccc(Cl)cc2)o1` (mixture of isomers): 0% and greater than 1000 µM. As to `Clc1ccc(OCc2nnc(-c3ccc(Cl)cc3Cl)o2)c(Cl)c1`, the LC50 in the experiment on Mythimna separata [1] was 776 µM. In the case of `COc1ccc(-c2nnc(C3C(C=C(Cl)Cl)C3(C)C)o2)cc1` (mixture of isomers), in the experiment with Mythimna separata [2], the mortality amounted to 0%. Moreover, the LC50 in the experiment on Mythimna separata [1] is greater than 1000 µM. Take `Fc1cc(-c2nnc(-c3ccc(Cl)cc3Cl)o2)c(Cl)cc1Cl`: the LC50 in the experiment with Spodoptera eridania is 5.25 µM. As to `CC1(C)C(C=C(Cl)Cl)C1c1nnc(-c2cccs2)o1` (mixture of isomers), the mortality in the experiment on Mythimna separata [2] is listed as 0%. The same molecule had a median lethal concentration (LC50) in the experiment on Mythimna separata [1] greater than 1000 µM. In the experiment with Spodoptera eridania, `Fc1cccc(-c2nnc(-c3cc(F)c(Cl)cc3Cl)o2)c1` had an LC50 of 51.3 µM.

In the case of `Clc1ccc(OCc2nnc(-c3cccnc3Cl)o2)cc1`, in the experiment with Mythimna separata [2], the mortality was 0%. Besides, the LC50 with Mythimna separata [1] was greater than 1000 µM. Molecule `Fc1cc(-c2nnc(COc3ccc(Cl)cc3Cl)o2)c(Cl)cc1Cl` had an LC50 with Mythimna separata [1] of 1700 µM. `CC1(C)[C@@H](C=C(Cl)Cl)[C@@H]1c1nnc(-c2ccc(Cl)cc2Cl)o1` (relative stereo) showed an LC50 in the experiment on Mythimna separata [1] of 123 µM.

In the experiment with Mythimna separata [2], `Fc1cccc(-c2nnc(COc3ccc(Cl)cc3)o2)c1` yielded a mortality of 0%. The molecule also gave an LC50 with Mythimna separata [1] greater than 1000 µM. In the experiment on Mythimna separata [1], `Clc1ccc(OCc2nnc(-c3ccc(Cl)cc3Cl)o2)cc1` had an LC50 of 15.8 µM. Regarding `Fc1cc(-c2nnc(COc3ccc(Cl)cc3)o2)c(Cl)cc1Cl`, the LC50 with Mythimna separata [1] was 55 µM.
